# Data as given in PubChem BioAssay AID463079 (The Scripps Research Institute Molecular Screening Center, 2010).
# In all, about 330,000 compounds went through this assay and about 2,000 (0.61%) were called active.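 The calls were made as follows: active = inhibition above that plate's mean sample inhibition plus 3 SD (cut at about 26% in these data); inactive = the rest.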 For the sample, actives were picked, then their nearest neighbours and some compounds at random.
# Experiment: ATP-evoked calcium signal inhibitors, parental CHO, primary screen, counter-screen for OX1R antagonist project, cell-based, fluorescence, Fluo-8 calcium dye (AID 463079);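 also: 0% = ATP-challenged DMSO wells and 100% = DMSO wells without ATP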
# Details: parental CHO-K1, ATP-induced calcium, Fluo-8 fluorescence; at 5.6 µM; stronger effect = higher value
# Method in brief: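 Material – parental CHO cells · Reagent – ATP stimulus · Compound – single nominal dose of 5.6 µM per compound · Detection – Fluo-8 fluorescence · Read-out basis – percent inhibition of calcium signal · Controls – ATP-challenged DMSO wells low, unchallenged DMSO wells high · Repeats – no replicates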
row,SMILES,inhibition
1,CCN(CC)C(=O)c1sc(NC(=O)c2ccco2)c(C#N)c1C,-6.79% (inactive)
2,Cc1ccc(OCC(=O)Nc2ccccc2C(=O)NC2CC2)cc1,-12.7% (inactive)
3,CCc1ccccc1N1C(=O)C2C3CC(=O)C(c4ccccc43)C2C1=O (stereo unspecified),29.8% (active)
4,CN(C)C(=O)CCc1ccc2c3c([nH]c2c1)[C@]1(C)[C@@H](C(=O)N2CCOCC2)C[C@H](CC(=O)NCCc2ccccn2)C(=O)N1CC3,1.44% (inactive)
5,COc1ccc(C(=O)Nc2cc(C)ccc2NC(=O)COc2ccccc2)cc1,-7.7% (inactive)
6,Cc1cc(C)cc(OCC(=O)NC(C)c2ccccc2)c1 (stereo unspecified),-19.1% (inactive)
7,CCOC(=O)COn1c(=O)c(-c2ccc(OCC)cc2)[n+]([O-])c2ccccc21,-6.3% (inactive)
8,Fc1ccc2[nH]c3c(N4CCSCC4)ncnc3c2c1,58.3% (active)
9,Nc1ncnc2c1ncn2[C@@H]1O[C@H](CNS(=O)(=O)c2ccc(-c3ccno3)s2)[C@@H](O)[C@H]1O,-2.72% (inactive)
10,CCOC(=O)N1CCN(C(=O)C2CCN(c3ncnc4c3sc3cccc(F)c34)CC2)CC1,37.1% (active)
11,CCOC(=O)c1c(C)[nH]c(C(=O)COc2ccc3c(c2)OCO3)c1C,39.2% (active)
12,COc1cc(C(=O)NCCOC(=O)c2cccc(N(C)C)c2)cc(OC)c1OC,-13.3% (inactive)
13,Cc1nnc(SCC(=O)N2c3ccccc3C(C)(c3ccc(Cl)cc3)CC2(C)C)s1 (stereo unspecified),-18.2% (inactive)
14,O=C(CNC(=O)C(c1ccccc1)c1ccccc1)N/N=C\c1ccc2c(c1)OCO2,2.64% (inactive)
15,O=C(COC(=O)c1ncc(Cl)c(Cl)c1Cl)NCc1cccs1,-15.5% (inactive)
16,N#C/C(=C/c1ccc(Cl)cc1)NC(=O)c1ccccc1,50.3% (active)
17,CCCCCCCCCCOC(=O)Cn1c(COc2ccc(C)cc2)[n+](C)c2ccccc21,78.8% (active)
18,CC[C@]1(C(=O)OC)[C@H]2C(=O)N(Cc3ccccc3)C(=O)[C@H]2[C@H]2CN=C(SCc3ccc(Cl)cc3)N21,-19.6% (inactive)
19,CN(C)c1ccc(C=C2C(=O)OC3(CCCC3)OC2=O)cc1,-4.66% (inactive)
20,CSc1ccc(S(=O)(=O)NCC(=O)OCC(=O)NC2(C#N)CCCCC2)cc1[N+](=O)[O-],-8.63% (inactive)
21,Cc1ccnc(-n2sc3ccccc3c2=O)n1,46.3% (active)
22,C=CCOC(=O)C1=C[C@H](c2ccc(Br)cc2)C[C@H](OCCCCO)O1,-16.9% (inactive)
23,CCOC(=O)N1CCN(C(=O)C2CCN(S(=O)(=O)c3cc(Cl)ccc3OCC)CC2)CC1,-9.79% (inactive)

row,SMILES,inhibition
1,CN(C)S(=O)(=O)N1CCN(c2ccc([N+](=O)[O-])cc2)CC1,29% (active)
2,CCOC(=O)c1ccc(NC(=O)CSc2nnc(COc3ccccc3OC)n2C)cc1,-24.5% (inactive)
3,Cc1cccc(NC(=O)c2cccnc2Cl)n1,1.32% (inactive)
4,Fc1ccccc1COc1cccc2cccnc12,-22.9% (inactive)
5,CCN(CC)c1ccc(/C=N/NC(=O)c2cnccn2)c(O)c1,43.5% (active)
6,CC(=O)c1c(C)[nH]c(C(=O)OCC(=O)Nc2sc3c(c2C#N)CCCC3)c1C,33.6% (active)
7,Cc1ccc(S(=O)(=O)N2CCN(C(=O)COC(=O)c3c(C)noc3C)CC2)c(C)c1,-5.91% (inactive)
8,Cc1nc2ccccc2cc1OCc1ccc(F)cc1,54.1% (active)
9,O=C(NCCc1c[nH]c2ccc(Cl)cc12)c1ccc([N+](=O)[O-])cc1,8.94% (inactive)
10,CCSc1nsc(NC(=O)Nc2cccc(C(C)=O)c2)n1,66.5% (active)
11,CCCOc1ccc(Cc2c(O)nc(N)[nH]c2=O)cc1C,-2.86% (inactive)
12,COc1cccc(CC(=O)OCC(=O)NCc2ccc3c(c2)OCO3)c1,-4.2% (inactive)
13,Cc1cc(C)n(CCC(=O)N2CCN(S(=O)(=O)c3ccc(C)c(C)c3)CC2)n1,-19% (inactive)
14,CCCCN1C(=O)C(=O)N(CC(=O)Nc2cccc(C(C)=O)c2)C1=O,-9.38% (inactive)
15,COc1ccc(/C=C/C(=O)Nc2c(C)nn(C)c2C)cc1COc1ccc(Br)cc1,13.3% (inactive)
16,COc1ccc(NS(=O)(=O)c2ccc(NC(=O)c3ccc(N(C)S(C)(=O)=O)cc3)cc2)cc1,31.2% (active)
17,O=C(Nc1ccc2c(c1)OCCO2)c1cnccn1,-2.07% (inactive)
18,O=C(O)c1ccc2c3c(cccc13)C(=O)N(OS(=O)(=O)c1ccccc1)C2=O,-10.1% (inactive)
19,Cc1cccc(-n2c(Cc3cc(=O)[nH]c(=O)[nH]3)nnc2SCC(=O)Nc2cccc(C(F)(F)F)c2)c1,-7.28% (inactive)
20,COC(=O)[C@@H]1C[C@@]2(O)[C@H](O)[C@H](O)[C@H](O)C[C@H]2N1Cc1ccc(C)s1,2.13% (inactive)
21,O=C(COC(=O)[C@H](Cc1ccccc1)NC(=O)c1cccs1)Nc1cc(F)ccc1F,-7.13% (inactive)
22,COc1ccc(-c2cnc(SCCNC(=O)c3ccc4c(c3)OCO4)[nH]2)cc1,-9.72% (inactive)
23,CC[C@]12c3[nH]c4ccc(Cl)cc4c3CCN1C(=O)[C@@H](CC(=O)NCCN1CCOCC1)C[C@@H]2C(=O)N1CCN(C(=O)C2CC2)CC1,-12.4% (inactive)

row,SMILES,inhibition
1,O=C(NCCN=C1NS(=O)(=O)c2ccccc21)c1ccc(S(=O)(=O)N2CCOCC2)cc1,-2.4% (inactive)
2,CC1(C)C=Cc2c(ccc3c2OC[C@@H](c2ccc(O)cc2O)C3)O1,94.3% (active)
3,CC(C)OCCCNc1ncnc2c1[nH]c1ccc(F)cc12,58.6% (active)
4,O=C(CO/N=C/c1ccccc1O)NNC(=O)c1ccccc1Cl,2.58% (inactive)
5,COC(=O)CNC(=O)c1ccc(OC2CCN(C(=O)C3CC3)CC2)cc1,2.53% (inactive)
6,COc1cc2c(cc1OC)C(C(=O)NCc1ccco1)C1c3ccccc3CCN1C2=O (stereo unspecified),-23.7% (inactive)
7,CC[C@]1(C(=O)OC)[C@H]2C(=O)N(Cc3ccccc3)C(=O)[C@H]2[C@H]2CN=C(SCc3ccc(C#N)cc3)N21,-26.6% (inactive)
8,CCOC(=O)N1CCN(C(=O)c2ccc(S(=O)(=O)Nc3cccc(C(F)(F)F)c3)cc2)CC1,10.1% (inactive)
9,CN(C)CCN(Cc1ccccc1)S(=O)(=O)c1csc(C(N)=O)c1,-12.9% (inactive)
10,Cc1ccc([C@@H]2CC=C(C(=O)O)[C@H](c3cccc(Cl)c3)N2S(=O)(=O)c2ccc(C)cc2)cc1,-14.4% (inactive)
11,Cc1ccc2cccc(O)c2[n+]1[O-],-4.21% (inactive)
12,CC(C)(C)OC(=O)NCCCCCNC(=O)c1nc[nH]c1C(=O)NCc1ccccc1,-30.4% (inactive)
13,CCS(=O)(=O)c1ccc(O)c(NC(=O)COc2ccc(Cl)cc2)c1,-4.26% (inactive)
14,CC1CCCCN1CCCNC(=O)Cn1ncc2c([nH]c3ccccc32)c1=O (stereo unspecified),-10.7% (inactive)
15,CC(=O)c1cccc(OCc2cc(C(=O)NC(C)Cc3cccnc3)no2)c1 (stereo unspecified),-20% (inactive)
16,Cc1ccc(S(=O)(=O)NC(C(=O)N2CCOCCOCCOCCOCC2)c2ccccc2)cc1 (stereo unspecified),-9.77% (inactive)
17,Cc1ccc(N(CC(=O)Nc2cc(C)cc(C)c2)S(=O)(=O)c2cccc3nonc23)cc1,-11.6% (inactive)
18,C=CCSc1nnc(NC(=O)c2ccc(NC(C)=O)cc2)s1,-14.6% (inactive)
19,COc1ccc(NC(=O)CC2C(=O)OCC3CCCCN32)cc1Cl (stereo unspecified),-17.2% (inactive)
20,CCN(CC)S(=O)(=O)c1ccc(N(C)Cc2ccc(C(F)(F)F)cc2)nc1,43.6% (active)
21,CC1(C)C2CC[C@]3(C)C(CC=C4[C@@H]5C[C@@](C)(CO)CC[C@]5(C(=O)O)CC[C@]43C)[C@@]2(C)CC[C@@H]1O (stereo partly specified),-1.46% (inactive)
22,O=C(O)CN(Cc1ccco1)S(=O)(=O)c1ccccc1,-6.05% (inactive)
23,Cc1ccc(C(=O)OC2CCCN(C)C2)cc1 (stereo unspecified),-15% (inactive)

row,SMILES,inhibition
1,Cc1ccc(NS(=O)(=O)c2ccc(C(C)(C)C)cc2)cn1,-3.3% (inactive)
2,COc1cc(C(=O)N2CCN(C/C=C/c3ccccc3)CC2)cc(OC)c1C,-10.8% (inactive)
3,O=C(/C=C/c1ccc(F)cc1)Nc1cccc(S(=O)(=O)Nc2cccc(C(F)(F)F)c2)c1,-1.97% (inactive)
4,Cn1c(Cc2cccc3ccccc23)nnc1SCC(=O)N1CCN(c2cccc(Cl)c2)CC1,-6.75% (inactive)
5,COc1ccc(CC(NC(C)=O)C(=O)NC2CCN(C(=O)Nc3ccc(C#N)cc3)CC2)cc1OC (stereo unspecified),-6.58% (inactive)
6,Cc1cccn2c(=O)c(/C=C(\C#N)C(N)=O)c(N3CCCCCC3)nc12,-34.3% (inactive)
7,CC[C@]12c3[nH]c4ccc(OC)cc4c3CCN1C(=O)C(CC(=O)NCc1ccco1)C[C@@H]2C(=O)N1CCN(C(=O)C2CC2)CC1 (stereo partly specified),-3.18% (inactive)
8,CCCOC(=O)c1[nH]c2c(c1C)C(=O)CC(c1cc(OC)c(OC)c(OC)c1)C2 (stereo unspecified),33.7% (active)
9,CC[C@]12c3[nH]c4cc(CCC(=O)N(C)C)ccc4c3CCN1C(=O)[C@@H](CC(=O)NCc1ccco1)C[C@@H]2C(=O)N1CCN(C(=O)c2ccco2)CC1,-6.08% (inactive)
10,NS(=O)(=O)c1ccc(CCNC(=O)c2ccc(Cl)cc2[N+](=O)[O-])cc1,-1.67% (inactive)
11,Cc1ccc(SC(=O)COc2ccc(C)c(C)c2)cc1,11.9% (inactive)
12,Cc1nc(-c2ccc(F)cc2)c(CC(=O)Nc2cccc(S(=O)(=O)N3CCOCC3)c2)s1,-17.7% (inactive)
13,COc1ccc(-c2csc(NC(=O)COC(=O)c3ccc(Br)o3)n2)cc1,-1.84% (inactive)
14,COc1cccc(CNC(C)C(=O)Nc2ccc(S(=O)(=O)N3CCCC3)cc2)c1 (stereo unspecified),-9.95% (inactive)
15,O=C(NCCc1ccc(C(F)(F)F)cc1)c1ccc2c(c1)OCO2,40.1% (active)
16,CCCC(C)C(=O)OCC(=O)Nc1c(Br)cc(C)cc1Br (stereo unspecified),-8.47% (inactive)
17,C=C(Br)CN1CCN(CC(=C)Br)CC1,4.29% (inactive)
18,Cc1ccc(C)c(S(=O)(=O)Nc2cccc(-n3cnnn3)c2)c1,-1.77% (inactive)
19,O=C(Nc1ccc(NC(=O)c2ccco2)c(Cl)c1)c1cccc([N+](=O)[O-])c1,-6.79% (inactive)
20,O=C(NCC1CCCO1)/C(=C/c1ccc(Cl)cc1)NC(=O)c1ccccc1 (stereo unspecified),-2.9% (inactive)
21,COc1cc(/C(=C/c2ccccc2)c2ccccc2)c2c(c1)oc1ccccc12,-12.8% (inactive)
22,COc1cc(/C=C2/SC(=S)N(Cc3ccccc3)C2=O)cc(OC)c1O,27.6% (inactive)
